How the values were obtained:
[1] = folding enthalpy; higher = less favourable; fluorescence melt of hairpins on a sequencing array, two-state fit; details: sodium 0.088 M
How it was run: (§1)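 Library hairpins on a sequenced MiSeq flow cell carried annealed Cy3 and quencher oligos, and their Cy3 fluorescence was imaged in 50 mM Na-HEPES pH 8.0 with 25 mM NaCl, in 2.5 °C steps up to 60 °C. Signals were normalised to Cy3 before quenching and to control constructs. Melting temperature and folding enthalpy were obtained from bootstrapped two-state fits, combined by inverse-variance weighting across four replicates, and the fitted temperatures were then raised by 9.35 °C to match UV melts.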

[2] = melting temperature; fluorescence melt of hairpins on a sequencing array, two-state fit, raised by 9.35 °C to match UV melts; details: sodium 0.088 M
How it was run: as §1

Sequence | folding enthalpy [1] | Tm [2]
GATCCAGCTATGGATC ((((((....)))))) | -33.5 kcal/mol | 58.8 °C
GATCCAGGAAACCGGATC (((((.(....).))))) | -33.3 kcal/mol | 45.7 °C
GATCCAGGCCTGGATC ((((((....)))))) | -54.9 kcal/mol | 60 °C
GATCCAGGCTTGGATC ((((((....)))))) | -43.8 kcal/mol | 54.8 °C
GATCCAGGGCTGGATC ((((((....)))))) | -38.3 kcal/mol | 52.4 °C
GATCCATAACTGGATC ((((((....)))))) | -33.9 kcal/mol | 48.1 °C
GATCCATAATTGGATC ((((((....)))))) | -39.7 kcal/mol | 50.7 °C
GATCCATAGGTGGATC ((((((....)))))) | -36 kcal/mol | 52 °C
GATCCATATGTGGATC ((((((....)))))) | -38.1 kcal/mol | 54.9 °C
GATCCATCATTGGATC ((((((....)))))) | -35.8 kcal/mol | 51.4 °C
GATCCATCCATGGATC ((((((....)))))) | -43.4 kcal/mol | 55.8 °C
GATCCATCCGTGGATC ((((((....)))))) | -46.6 kcal/mol | 52.9 °C
GATCCATCTGTGGATC ((((((....)))))) | -36.4 kcal/mol | 54.3 °C
GATCCATGATTGGATC ((((((....)))))) | -38.4 kcal/mol | 51.9 °C
GATCCATGCGTGGATC ((((((....)))))) | -35.8 kcal/mol | 56.8 °C
GATCCATGTATGGATC ((((((....)))))) | -42.6 kcal/mol | 58 °C
GATCCATTCTTGGATC ((((((....)))))) | -42.1 kcal/mol | 54 °C
GATCCATTTATGGATC ((((((....)))))) | -44.2 kcal/mol | 60.8 °C
GATCCCAAAAGGGATC ((((((....)))))) | -27.9 kcal/mol | 59.3 °C
GATCCCAACGGGGATC ((((((....)))))) | -30.9 kcal/mol | 59.4 °C
GATCCCAAGGGGATC ((((((...)))))) | -35.8 kcal/mol | 66.6 °C
GATCCCACAGGGATC ((((((...)))))) | -33.1 kcal/mol | 67.1 °C
GATCCCACAGGGGATC ((((((....)))))) | -33.4 kcal/mol | 61.8 °C
GATCCCACATGGGATC ((((((....)))))) | -45.5 kcal/mol | 60.8 °C

Sequence | folding enthalpy [1] | Tm [2]
GATCCCACGGGGATC ((((((...)))))) | -33.5 kcal/mol | 65.6 °C
GATCCCAGCGGGATC ((((((...)))))) | -37.9 kcal/mol | 68.9 °C
GATCCCAGTGGGGATC ((((((....)))))) | -32.7 kcal/mol | 62.3 °C
GATCCCATAGGGATC ((((((...)))))) | -36.9 kcal/mol | 67 °C
GATCCCATAGGGGATC ((((((....)))))) | -32.9 kcal/mol | 60.4 °C
GATCCCATCAGGGATC ((((((....)))))) | -36.3 kcal/mol | 65.7 °C
GATCCCATCCGGGATC ((((((....)))))) | -36.8 kcal/mol | 64.2 °C
GATCCCATCGGGATC ((((((...)))))) | -36.5 kcal/mol | 67.4 °C
GATCCCATTAGGGATC ((((((....)))))) | -36.5 kcal/mol | 63 °C
GATCCCATTCGGGATC ((((((....)))))) | -38.7 kcal/mol | 62.1 °C
GATCCCATTTGGGATC ((((((....)))))) | -37 kcal/mol | 66.1 °C
GATCCCCAACGGGATC ((((((....)))))) | -29.7 kcal/mol | 57.2 °C
GATCCCCAAGGGGATC ((((((....)))))) | -37.4 kcal/mol | 65 °C
GATCCCCACGGGGATC ((((((....)))))) | -36.2 kcal/mol | 66.4 °C
GATCCCCAGGGGATC ((((((...)))))) | -33.1 kcal/mol | 61.9 °C
GATCCCCATAGGGATC ((((((....)))))) | -41.1 kcal/mol | 62.8 °C
GATCCCCCCCGGGATC ((((((....)))))) | -38.5 kcal/mol | 57.2 °C
GATCCCCCGAGGGATC ((((((....)))))) | -34.6 kcal/mol | 62.1 °C
GATCCCCCGCGGGATC ((((((....)))))) | -34.2 kcal/mol | 57.2 °C
GATCCCCCGGGGATC ((((((...)))))) | -31.5 kcal/mol | 64.8 °C
GATCCCCCGTGGGATC ((((((....)))))) | -36.7 kcal/mol | 60.5 °C
GATCCCCCTGGGATC ((((((...)))))) | -38.4 kcal/mol | 62.1 °C
GATCCCCGAAAGGGAATC (((.(((....))).))) | -21.8 kcal/mol | 44.9 °C
GATCCCCGAAAGGGATC (((.(((....)))))) | -29.8 kcal/mol | 56.2 °C

Sequence | folding enthalpy [1] | Tm [2]
GATCCCCGAAAGGGTATC (((.(((....))).))) | -21.1 kcal/mol | 42.2 °C
GATCCCCGCCGGGATC ((((((....)))))) | -40.3 kcal/mol | 57.7 °C
GATCCCCGCTGGGATC ((((((....)))))) | -32.9 kcal/mol | 61.8 °C
GATCCCCGGAGGGATC ((((((....)))))) | -19.2 kcal/mol | 59.5 °C
GATCCCCTAGGGGATC ((((((....)))))) | -44.1 kcal/mol | 66.6 °C
GATCCCCTGGGGGATC ((((((....)))))) | -36.4 kcal/mol | 66.6 °C
GATCCCGAAAGGGTATC ((((((....))).))) | -15.8 kcal/mol | 45.5 °C
GATCCCGCATGGGATC ((((((....)))))) | -32.9 kcal/mol | 68 °C
GATCCCGCGTGGGATC ((((((....)))))) | -38.4 kcal/mol | 59.9 °C
GATCCCGCTGGGGATC ((((((....)))))) | -36.9 kcal/mol | 60.8 °C
GATCCCGGGTGGGATC ((((((....)))))) | -36 kcal/mol | 60.3 °C
GATCCCGGTCGGGATC ((((((....)))))) | -35.5 kcal/mol | 66.1 °C
GATCCCGGTTGGGATC ((((((....)))))) | -32.4 kcal/mol | 65.2 °C
GATCCCGTCGGGGATC ((((((....)))))) | -35.1 kcal/mol | 64.1 °C
GATCCCTAAAGGGATC ((((((....)))))) | -36.5 kcal/mol | 60.6 °C
GATCCCTAACGGGATC ((((((....)))))) | -39.7 kcal/mol | 57.6 °C
GATCCCTACGGGATC ((((((...)))))) | -32.5 kcal/mol | 67.9 °C
GATCCCTATGGGGATC ((((((....)))))) | -31.3 kcal/mol | 65.5 °C
GATCCCTCCCGGGATC ((((((....)))))) | -40.5 kcal/mol | 61.4 °C
GATCCCTCGCGGGATC ((((((....)))))) | -39.1 kcal/mol | 59.6 °C
GATCCCTCTTGGGATC ((((((....)))))) | -36.8 kcal/mol | 63.7 °C
GATCCCTGTCGGGATC ((((((....)))))) | -35 kcal/mol | 60 °C
GATCCCTGTGGGATC ((((((...)))))) | -35 kcal/mol | 66.7 °C
GATCCCTTACGGGATC ((((((....)))))) | -38.9 kcal/mol | 61.5 °C

Sequence | folding enthalpy [1] | Tm [2]
GATCCCTTAGGGATC ((((((...)))))) | -38.3 kcal/mol | 66.1 °C
GATCCCTTGGGGGATC ((((((....)))))) | -46.9 kcal/mol | 60.1 °C
GATCCGAAAGGATC (((((....))))) | -29.5 kcal/mol | 66.8 °C
GATCCGAACTCGGATC ((((((....)))))) | -40.9 kcal/mol | 56.4 °C
GATCCGAATCCGGATC ((((((....)))))) | -38.5 kcal/mol | 55.8 °C
GATCCGAATCGGATC ((((((...)))))) | -36 kcal/mol | 55 °C
GATCCGAATTCGGATC ((((((....)))))) | -43.3 kcal/mol | 60.2 °C
GATCCGACCACGGATC ((((((....)))))) | -36.9 kcal/mol | 61.3 °C
GATCCGACCCCGGATC ((((((....)))))) | -42.1 kcal/mol | 54.4 °C
GATCCGACGCCGGATC ((((((....)))))) | -36.7 kcal/mol | 56.7 °C
GATCCGACGCGGATC ((((((...)))))) | -37.3 kcal/mol | 56.8 °C
GATCCGACGTCGGATC ((((((....)))))) | -52 kcal/mol | 59.9 °C
GATCCGACTCCGGATC ((((((....)))))) | -44.3 kcal/mol | 55.1 °C
GATCCGAGAACGGATC ((((((....)))))) | -37.4 kcal/mol | 54.5 °C
GATCCGAGACCGGATC ((((((....)))))) | -36.6 kcal/mol | 54.4 °C
GATCCGAGAGCGGATC ((((((....)))))) | -38.3 kcal/mol | 54.6 °C
GATCCGAGCCCGGATC ((((((....)))))) | -35.6 kcal/mol | 55.3 °C
GATCCGATGACGGATC ((((((....)))))) | -35.4 kcal/mol | 58.2 °C
GATCCGATTCGGATC ((((((...)))))) | -39.2 kcal/mol | 58.3 °C
GATCCGATTTCGGATC ((((((....)))))) | -33 kcal/mol | 62.6 °C
GATCCGCAAACGGATC ((((((....)))))) | -42.2 kcal/mol | 58 °C
GATCCGCACCGGATC ((((((...)))))) | -29.4 kcal/mol | 57.1 °C
GATCCGCAGGCGGATC ((((((....)))))) | -28.3 kcal/mol | 66.6 °C
GATCCGCATCGGATC ((((((...)))))) | -38.3 kcal/mol | 56.5 °C

— the array DNA melting data of Ke et al. (doi:10.1101/2024.01.08.574731)
